From ChEMBL document CHEMBL4043131, “New prodrugs of two pyrimidine acyclic nucleoside phosphonates: Synthesis and antiviral activity” (Bioorg Med Chem, 2017)
Calls of active or inactive are those of the source. The calls are words filed in the database; no cut-off is given here.

How the values were obtained:
[1] = test system: Human alphaherpesvirus 1; assay: Antiviral activity against wild type Herpes simplex virus 1 KOS infected in HEL cells assessed as inhibition of virus-induced cytopathic effect; format: functional, cell-based; details: Human alphaherpesvirus 1, KOS
[2] = test system: Human alphaherpesvirus 2; assay: Antiviral activity against Herpes simplex virus 2 G infected in HEL cells assessed as inhibition of virus-induced cytopathic effect; format: functional, cell-based; details: Human alphaherpesvirus 2, strain G
In short: (§1)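 Confluent cell monolayers were infected with 100 CCID50 of virus (1 CCID50 = dose infecting 50% of cultures) and incubated with varying compound concentrations. Cytopathicity was scored once complete in untreated infected controls.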

[3] = test system: Human alphaherpesvirus 1; assay: Antiviral activity against thymidine kinase-deficient ACV-resistant Herpes simplex virus 1 KOS infected in HEL cells assessed as inhibition of virus-induced cytopathic effect; format: functional, cell-based; details: Human alphaherpesvirus 1, KOS
[4] = test system: Human alphaherpesvirus 3; assay: Antiviral activity against wild type thymidine kinase expressing Varicella-Zoster virus Oka infected in HEL cells assessed as inhibition of virus-induced plaque formation; format: functional, cell-based; details: Human alphaherpesvirus 3, Oka
In short: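 Confluent HEL cultures were inoculated with 20 PFU of VZV and incubated with varying compound concentrations. Plaques were counted once formation was complete in untreated infected controls.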

[5] = test system: Human alphaherpesvirus 3; assay: Antiviral activity against wild type thymidine kinase-deficient Varicella-Zoster virus 07-1 infected in HEL cells assessed as inhibition of virus-induced plaque formation; format: functional, cell-based; details: Human alphaherpesvirus 3, 07-1, HEL
In short: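 HEL fibroblast monolayers were infected with 20 PFU of VZV and kept with varying compound concentrations. Plaques were counted once formation was complete in untreated infected controls.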

[6] = test system: Human betaherpesvirus 5; assay: Antiviral activity against Human cytomegalovirus AD169 infected in HEL cells assessed as inhibition of virus-induced cytopathic effect; format: functional, cell-based; details: Human betaherpesvirus 5, AD169, HEL; in short: as §1
[7] = test system: Human betaherpesvirus 5; assay: Antiviral activity against Human cytomegalovirus Davis infected in HEL cells assessed as inhibition of virus-induced cytopathic effect; format: functional, cell-based; details: Human betaherpesvirus 5, Davis; in short: as §1
[8] = test system: Vaccinia virus; assay: Antiviral activity against Vaccinia virus Lederle infected in HEL cells assessed as inhibition of virus-induced cytopathic effect; format: functional, cell-based; details: Orthopoxvirus vaccinia
[9] = test system: Vesicular stomatitis virus; assay: Antiviral activity against Vesicular stomatitis virus infected in HEL cells assessed as inhibition of virus-induced cytopathic effect; format: functional, cell-based
[10] = test system: Coxsackievirus B4; assay: Antiviral activity against Coxsackie virus B4 infected in human HeLA cells assessed as inhibition of virus-induced cytopathic effect; format: functional, cell-based; in short: as §1
[11] = Antiviral activity against Respiratory syncytial virus A strain long infected in human HeLA cells assessed as inhibition of virus-induced cytopathic effect; format: functional, cell-based; in short: as §1
[12] = test system: Human respirovirus 3; assay: Antiviral activity against Parainfluenza virus 3 infected in African green monkey Vero cells assessed as inhibition of virus-induced cytopathic effect; format: functional; in short: as §1
[13] = test system: Mammalian orthoreovirus 1; assay: Antiviral activity against Reovirus-1 infected in African green monkey Vero cells assessed as inhibition of virus-induced cytopathic effect; format: functional; in short: as §1
[14] = test system: Sindbis virus; assay: Antiviral activity against Sindbis virus infected in African green monkey Vero cells assessed as inhibition of virus-induced cytopathic effect; format: functional; in short: as §1
[15] = test system: Punta Toro virus; assay: Antiviral activity against Punta Toro virus infected in African green monkey Vero cells assessed as inhibition of virus-induced cytopathic effect; format: functional; in short: as §1
[16] = test system: Feline coronavirus; assay: Antiviral activity against Feline coronavirus infected in CRFK cells assessed as inhibition of virus-induced cytopathic effect; format: functional, cell-based
[17] = test system: Influenza A virus; assay: Antiviral activity against Influenza A virus (H1N1) infected in HEL cells assessed as inhibition of virus-induced cytopathic effect; format: functional, cell-based
[18] = test system: Influenza A virus H3N2; assay: Antiviral activity against Influenza A virus H3N2 infected in HEL cells assessed as inhibition of virus-induced cytopathic effect; format: functional, cell-based
[19] = test system: Influenza B virus; assay: Antiviral activity against influenza B virus infected in HEL cells assessed as inhibition of virus-induced cytopathic effect; format: functional, cell-based
[20] = test system: HEL; assay: Cytotoxicity against HEL cells assessed as reduction in cell growth after 3 days by coulter counter method; format: cell-based; details: human, hel, 72 h
In short: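 HEL cells were seeded at 5 × 10³ cells/well and grown for 24 h, then given medium containing graded compound concentrations. After 3 days at 37 °C, cells were counted by Coulter counter.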

Row | Structure (SMILES) | EC50 [1] [µM] | EC50 [2] [µM] | EC50 [3] [µM] | EC50 [4] [µM] | EC50 [5] [µM] | EC50 [6] [µM] | EC50 [7] [µM] | EC50 [8] [µM] | Activity [9] | Activity [10] | Activity [11] | Activity [12] | Activity [13] | Activity [14] | Activity [15] | Activity [16] | Activity [17] | Activity [18] | Activity [19] | CC50 [20] [µM]
1 | CCCCCCCCCCCCCCCCCCOCCNc1ncn(CCOCP(=O)(OCCOCCCCCCCCCCCCCCCCCC)OCCOCCCCCCCCCCCCCCCCCC)c(=O)n1 | > 100 | > 100 | > 100 | 44.7 | 100 | > 100 | > 100 | > 100 | inactive | inactive | inactive | inactive | inactive | inactive | inactive | inactive | inactive | inactive | inactive | –
2 | CCOC(=O)[C@H](Cc1ccccc1)NP(=O)(O)COCCn1cnc(N)nc1=O | > 100 | > 100 | > 100 | > 100 | > 100 | > 100 | > 100 | > 100 | inactive | inactive | inactive | inactive | inactive | inactive | inactive | inactive | inactive | inactive | inactive | > 100
3 | Nc1nc(O)c2ncn(COC(CO)CO)c2n1 [GANCICLOVIR] | – | – | – | – | – | – | – | > 100 | – | – | – | – | – | – | – | – | – | – | – | ≥ 308
4 | CC(C)(C)C(=O)OCOP(=O)(COCCOc1cc(N)nc(N)n1)OCOC(=O)C(C)(C)C | 10 | 9.5 | 14.5 | 0.67 | 1.26 | 47.4 | 36.5 | – | inactive | inactive | inactive | inactive | inactive | inactive | inactive | inactive | inactive | inactive | inactive | 16.6
5 | O=c1[nH]c(=O)n([C@H]2C[C@H](O)[C@@H](CO)O2)cc1/C=C/Br [BRIVUDINE] | – | 141 | – | 0.024 | 58.8 | – | – | 19.1 | – | – | – | – | – | – | – | – | – | – | – | 242
6 | COP(=O)(O)COCCn1cnc(N)nc1=O | > 100 | > 100 | > 100 | > 100 | > 100 | > 100 | > 100 | > 100 | inactive | inactive | inactive | inactive | inactive | inactive | inactive | inactive | inactive | inactive | inactive | > 100
7 | CC(C)OC(=O)OCOP(=O)(O)COCCn1cnc(N)nc1=O | > 100 | > 100 | > 100 | 48.9 | 48.9 | > 100 | > 100 | > 100 | inactive | inactive | inactive | inactive | inactive | inactive | inactive | inactive | inactive | inactive | inactive | –
8 | CC(C)(C)C(=O)OCOP(=O)(O)COCCOc1cc(N)nc(N)n1 | 39.5 | 29 | 54 | 2.54 | 5.91 | > 100 | > 100 | > 100 | inactive | inactive | inactive | inactive | inactive | inactive | inactive | inactive | inactive | inactive | inactive | ≥ 100
9 | CCCCCCCCCCCCCCCCCCOCCOP(=O)(COCCn1cnc(N)nc1=O)OCCOCCCCCCCCCCCCCCCCCC | > 100 | > 100 | > 100 | > 4 | > 0.8 | > 20 | > 20 | > 100 | inactive | inactive | inactive | inactive | inactive | inactive | inactive | inactive | inactive | inactive | inactive | –
10 | Nc1ccn(C[C@@H](CO)OCP(=O)(O)O)c(=O)n1 [CIDOFOVIR] | 2.93 | 1.39 | 2.66 | – | – | 0.87 | 0.76 | 22.2 | – | – | – | – | – | – | – | – | – | – | – | 216
11 | Nc1nc2c(ncn2COCCO)c(=O)[nH]1 [ACYCLOVIR] | – | 0.18 | – | – | – | – | – | > 250 | – | – | – | – | – | – | – | – | – | – | – | > 440
12 | CC(C)OC(=O)OCOP(=O)(COCCn1cnc(N)nc1=O)OCOC(=O)OC(C)C | 22 | 22 | 22 | 15.3 | 23.2 | 26.2 | 20 | > 100 | inactive | inactive | inactive | inactive | inactive | inactive | inactive | inactive | inactive | inactive | inactive | –
